Source: PubChem
In the library only some 4.9% were active in any assay of this set; here they are far more common.
STAT3 activator = activators of IL-6 induced STAT3 signaling. 190,000 tested, 0.91% active. activation (% of control), % at 5.6 µM. U3A cells, IL-6 STAT3-luciferase reporter, luminescence; 100% = signal with IL-6 EC80 alone;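 active means activation above the screen-wide mean of compound activation plus 3 SD, cut at about 130% in these data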;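 further: 0% = background luminescence of wells with medium and substrate only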
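Material: STAT3-luciferase reporter U3A cells. Controls: IL-6-treated wells, 100% activation. Read-out: % activation versus median of IL-6-stimulated wells. Probe or stimulus: IL-6 stimulus at 33 ng/mL final. Timing: compound 1 h, then IL-6 6 h at 37 °C. Signal: reporter luminescence signal.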
STAT1 activator = activators of IFN-gamma induced STAT1 signaling. 200,000 tested, 2.6% active. activation (% of control), % at 5.5 µM. NIH 3T3 STAT1-luciferase reporter, luminescence; 100% = IFN-gamma alone, no compound;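 active means activation above the screen-wide mean activation plus 3 SD, cut at about 130% in these data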;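 further: raw ratio to IFN-gamma control signal so 100% means no change and 0% no light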
STAT1 blocker = reduces IFN-gamma driven STAT1 reporter signal. NIH 3T3 STAT1-luciferase reporter, luminescence. inhibition, % at 5.5 µM. 200,000 tested, 0.35% active;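 active means inhibition above a set limit, the mean inhibition across all tested compounds plus 3 SD, cut at about 34% in these data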;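 further: 0% = IFN-gamma with DMSO and 100% = IFN-gamma with 300 µM nifuroxazide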
STAT3 inh = inhibitors of IL-6 induced STAT3 signaling; U3A cells, IL-6 STAT3-luciferase reporter, luminescence; host cell line lacks STAT1; inhibition, % at 5.5 µM; 190,000 tested, 0.89% active; AID 862;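 active means inhibition above the mean inhibition across all screened compounds plus 3 SD, cut at about 44% in these data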;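 further: 0% = DMSO only wells and 100% = 100 µM nifuroxazide control wells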
NF-kB expr up = NF-kB expression increase, human neuronal cells; NF-kB reporter expression; active compounds read high; fold change at 12.5 µM; 190,000 tested, 1.6% active; in the data active means fold change above about 3.3
APP 5'UTR act = activates APP 5'UTR luciferase reporter; activation, % at 2 µM; SH-SY5Y APP 5'UTR luciferase reporter, luminescence; zero percent = DMSO vehicle wells; 190,000 tested, 1% active;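 active means activation above a set limit, based on mean plus 3 SD of controls, cut at about 140% in these data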
Active calls of the source: *; . = no result given.

SMILES	STAT3 activator	STAT1 activator	STAT1 blocker	STAT3 inh	NF-kB expr up	APP 5'UTR act
CN(Cc1ccccc1)CC(O)COc1ccc(CNCc2ccc(Cl)s2)cc1 (configuration not stated)	107	96	2	-3	0.88	-13
COc1ccc(-c2nc3cc(NC(=O)c4ccc5c(c4)OCO5)ccc3o2)cc1	87	107	-8	20	1.4	21
CCOc1ccc(NC(=O)c2ccccc2OC)cc1	133*	121	-23	-34	1.8	50
CCCC(=O)Nc1cc(=O)n(C)c(=O)n1C	119	95	5	-13	1.6	35
NC(=S)Nc1ccc2cn[nH]c2c1	110	103	-4	2	1.1	32
CN1CCN(NC(=O)c2cc(Br)ccc2Cl)CC1	100	100	-1	7	1.1	3
CC(=Nc1ccccc1)C1=C(O)COC1=O	102	106	-7	5	1.2	5
CCN(CC)CCn1c(NCc2cc(OC)ccc2OC)nc2ccccc21	102	97	0	1	0.77	1
COc1cc(/C=N/Nc2ccccc2)ccc1OC(=O)c1cccs1	111	99	1	-18	1.6	5
Cc1ccc(Nc2n[nH]c(C)c2[N+](=O)[O-])cc1	103	147*	-52	-4	3.1	54
CNC(=S)N/N=C/c1cccc(OCc2ccccc2F)c1	96	132*	-36	2	1.6	34
CC(C)c1ccc(/C=N/NC(=O)c2ccccc2Cl)cc1	115	139*	-46	-11	1.7	-61
Cc1cc(C)nc(Nc2nc3ccccc3s2)n1	156*	129*	-36	-61	1.2	147*
COc1ccc(-n2c(C)cc(C(=O)CN3C(=O)c4ccccc4C3=O)c2C)cc1	107	134*	-37	-10	1.1	-5
CCOCCCn1c(=S)[nH]c2cc(C(=O)NCCCN(CC)CC)ccc2c1=O	106	108	-9	6	1.3	8
CCCCC(=O)Nc1ccc(C(=O)Nc2ccc(S(=O)(=O)Nc3ccc(C)cc3)cc2)cc1	103	99	1	1	1.5	-8
Cc1ccc(S(=O)(=O)NC2CCCCC2)c(C)c1NS(C)(=O)=O	95	104	-8	8	1.2	22
O=C(N/N=C1\CCCCc2ccccc21)c1ccccn1	112	117	-21	-10	1.9	51
COc1cc(O)oc1C=Nc1ccccc1	90	109	-10	13	1.1	-2
CC(C)N1CCN(Cc2cn[nH]c2C2CCCCC2)CC1CCO (configuration not stated)	113	101	-2	-9	.	9
COc1ccc(NC(=O)Cn2nnc(C(=O)NCCc3ccc(OC)c(OC)c3)c2N)c(OC)c1	99	87	16	6	1.2	27
S=c1[nH]nc(-c2ccccc2)n1/N=C/c1ccc(-c2ccccc2Cl)o1	102	99	1	3	4.5*	-5
O=C(Nc1nc(-c2ccccc2)cs1)C1COc2ccccc2O1 (configuration not stated)	89	105	-12	13	1.4	-3
NC(=O)NNC1=Nc2cccc3cccc1c23	79	98	1	29	0.99	5
O=C(Nc1ccc(F)cc1)C1C(c2ccccc2)C1(Cl)Cl (configuration not stated)	97	100	-1	8	1.6	2
SMILES	STAT3 activator	STAT1 activator	STAT1 blocker	STAT3 inh	NF-kB expr up	APP 5'UTR act
COc1ccc(/C=N/NC(=O)Nc2nonc2N)cc1	120	130*	-30	-22	1.3	6
NNC(=O)c1cc(-c2ccco2)[nH]n1	102	107	-8	5	1.2	-18
O=c1[nH]c2ccccc2nc1C(F)(F)C(F)F	98	138*	-41	6	0.97	20
Cc1nc2ccc(NC(=O)c3ccc4ccccc4n3)cc2s1	89	135*	-39	14	2.3	76
COCCn1c(C)cc(C2=NNC(=Nc3ccccc3)SC2)c1C	77	143*	-47	30	0.33	155*
COC(=O)C(C)Sc1nc2c([nH]c3ccccc32)c(=O)n1C (configuration not stated)	133*	92	7	-32	0.84	53
Cc1ccc(C2=N/C(=C/N3CCOCC3)C(=O)O2)cc1	106	129*	-31	-2	2.5	81
Cc1cccc(C)c1OC(=O)CCN1C(=O)C2C3C=CC(C4CC34)C2C1=O (configuration not stated)	105	92	7	-2	0.83	8
O=c1cc(CN2CCc3ccccc3C2)nc2sccn12	112	95	5	-6	3.5*	5
CN(C)CCNC(C(=O)Nc1cccc(C(F)(F)F)c1)c1ccccc1 (configuration not stated)	94	99	0	11	0.84	13
Cc1occc1C(=O)Nc1ccc(Br)cc1F	99	130*	-32	7	1.8	26
CCC(=O)Nc1cccc(C(=O)/C=C/c2ccc(F)cc2)c1	100	102	-2	10	3.8*	22
O=C(NC(=S)Nc1ccc2ncccc2c1)c1ccccc1	98	131*	-34	5	1.1	60
CCCC(O)(CCC)C(=O)NN(C(=O)CCl)c1ccccc1	106	104	-5	-9	7.2*	-1
COc1ccc(C(=O)/C=C2/c3ccccc3CC(C)(C)N2C)cc1OC	101	109	-10	-1	0.99	.
Cc1ccc(C(=O)N2C(CC(=O)Nc3ccc(Cl)cc3)C(=O)NC3CCCCC32)cc1 (configuration not stated)	102	95	4	5	0.74	8
CCOC(=O)C1(CCc2ccccc2)CCN(C(=O)c2cc(C)nc(C)n2)CC1	118	118	-21	-7	1.5	18
C#CC(=O)N(c1cc(OC)ccc1OC)C(C(=O)NC1CCCC1)c1cccs1 (configuration not stated)	11	33	75*	114*	0.17	-11
CCc1cccc(C)c1NC(=S)N(CCCN1CCOCC1)Cc1cccnc1	99	96	5	2	1.2	14
CCOC(=O)c1ccc2nc(NC(=O)C(C)C)sc2c1	98	145*	-52	1	4.2*	122
Cc1c(C(=O)Oc2ccc(-c3cnc4ccccc4n3)cc2)cccc1[N+](=O)[O-]	88	110	-12	19	1.7	73
CN1CCN(NC(=S)Nc2ccc(Oc3ccccc3)cc2)CC1	78	95	4	30	0.96	-10
CC(C)c1ccc2oc(-c3cc(N)ccc3O)nc2c1	71	116	-17	36	2.4	158*
CCn1ncc(Br)c1C(=O)Nc1cc([N+](=O)[O-])ccc1C	98	103	-3	7	1.5	-5
O=C(NCCN1CCOCC1)c1cc(-c2ccccc2)on1	119	110	-11	-20	6.3*	29
CN(Cc1cccs1)C(=O)Cn1cnc2ccccc2c1=O	99	110	-11	3	1.3	-9
Cc1ccc(N/N=C(\C#N)C(=N)N2CCOCC2)cc1	114	137*	-41	-13	1.9	22
